# Sampled rows, rich in hits. Any-hit rate of the full collection: about 2.6%.
# CHT inh: human CHT choline transport inhibition; CHT-expressing cells, membrane potential dye, choline response; active compounds read low; B-score at 10 µM; hit rate 0.86% among 310,000; AID 488975;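 active = B-score over 3 SD under the library average, and starting fluorescence ratio not unusually high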;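 note: choline stimulus applied at its EC90 after an EC20 pre-addition; B-score computed on integrated fluorescence ratio after choline addition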
# Target sequence (Q9GZV3 whole entry, looked up): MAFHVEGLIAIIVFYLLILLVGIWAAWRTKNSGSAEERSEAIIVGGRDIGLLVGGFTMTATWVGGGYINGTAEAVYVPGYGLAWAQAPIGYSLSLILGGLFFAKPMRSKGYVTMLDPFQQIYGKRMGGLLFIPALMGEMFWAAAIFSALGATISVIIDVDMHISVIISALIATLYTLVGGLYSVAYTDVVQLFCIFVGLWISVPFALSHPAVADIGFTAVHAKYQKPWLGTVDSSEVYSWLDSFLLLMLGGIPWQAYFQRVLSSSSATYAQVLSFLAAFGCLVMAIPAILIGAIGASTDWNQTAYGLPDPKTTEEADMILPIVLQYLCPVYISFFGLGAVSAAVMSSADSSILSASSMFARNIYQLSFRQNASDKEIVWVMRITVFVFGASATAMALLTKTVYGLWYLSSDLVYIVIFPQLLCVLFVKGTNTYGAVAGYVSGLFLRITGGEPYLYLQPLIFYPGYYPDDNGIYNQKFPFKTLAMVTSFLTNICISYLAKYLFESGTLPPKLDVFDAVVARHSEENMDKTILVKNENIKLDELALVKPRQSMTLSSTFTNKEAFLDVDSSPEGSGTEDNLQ
# CHT allo act: allosterically activates the human high affinity choline transporter | Q9GZV3 | CHT-expressing cells, membrane potential dye, choline EC20; active compounds read high; LV-AA mutant CHT in HEK293 cells | B-score at 10 µM | hit rate 0.49% among 310,000;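 active = initial fluorescence not abnormally high and integrated response B-score, plate-corrected, over 3 SD above library mean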
# PolyA inh: inhibitors of polyadenylation in S. cerevisiae. S. cerevisiae SKY197-pL101 polyadenylation reporter, beta-gal luminescence; efflux-impaired pdr1/pdr3 knockout yeast; score 100 = 6 SD above DMSO. activity score, % at 12 µM. hit rate 0.02% among 300,000. AID 1875;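 active = lowest replicate activity score at least 50, where 100 means six control SD above control mean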;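 note: yeast exposed to compound for 9 h at 30 °C; higher score means more reporter readthrough which indicates perturbed polyadenylation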
# T cruzi inh: T. cruzi replication inhibition | T. cruzi beta-gal in NIH3T3, luminescence, 90 h | inhibition, % (concentration not given with the values) | hit rate 1.4% among 300,000 | AID 1885;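 active = mean inhibition across valid replicates above about 55%, limit read from the data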;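 note: signal also drops with host cell toxicity which is not excluded here; 0% = plate median of DMSO wells and 100% = zero luminescence signal; higher percent means less beta-gal luminescence so fewer parasites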
#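 System: Mouse NIH/3T3 fibroblasts infected with β-gal-expressing T. cruzi Tulahuen C4 | Quantity: NIH/3T3 cells, 5,000 per well | Reagent: 5000 reporter trypomastigotes per well | Dosing: Compound pinned at 50 nL/well, DMSO | Schedule: 3 h host attachment, then at least 90 h co-culture | Detection: GalScreen luminescence, 60 min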
# * hit, by the source's call; i = inactive; nt = no result given; ! = a repeat was not active.
SMILES,CHT inh,CHT allo act,PolyA inh,T cruzi inh
Cc1ccc(C(=O)COC(=O)c2cccc(NC(=O)c3ccc([N+](=O)[O-])cc3[N+](=O)[O-])c2)cc1,i,i,-12,71*
COc1ccc(C(=O)C2CCCN(Cc3c(F)ccc(F)c3F)C2)c(OC)c1 (stereo not given),i,i,-3,21
Cc1ccc(Cl)cc1N1CCN(CC(=O)Nc2ccc(CN3CCCCC3)cc2)CC1,i,i,-8,55*
CCNC(=S)N(CCc1c(C)[nH]c2ccc(Cl)cc12)Cc1ccco1,i,i,-30,72*
Nc1c2ccccc2nc2ccccc12,i,i,-5,69*!
COc1cccc(-c2nc(N3CCN(C)CC3)c3ccccc3n2)c1O,i,i,-14,55*
CC(C)N1C(=O)/C(=C\c2nc3ccccc3c(=O)n2-c2ccccc2)c2ccccc21,i,i,-7,71*
Cc1ccc(C(=O)NC(=S)Nc2ccc(CN3CCCCC3)cc2)c(C)c1,i,i,-10,60*
COc1ccc(C(=O)Nc2cc(C)nn2-c2nc3ccccc3[nH]2)c(OC)c1,i,i,-21,61*
CN1CCN(c2nc(-c3ccco3)cc(C(F)(F)F)n2)CC1,i,i,0,27
O=c1c2cc(F)ccc2[nH]c(=S)n1Cc1ccc(F)cc1,i,i,-40,-14
COC(=O)c1ccc(CC(=O)c2nc3ccccc3s2)cc1,i,i,22,6
O=C(CSc1ccc([N+](=O)[O-])cc1)NNC(=O)c1ccccc1F,i,i,-1,-8
O=C(Cn1c(=O)n(Cc2ccco2)c(=O)c2c3c(sc21)CCCCC3)Nc1ccccc1,i,i,0,-26
CCN(CC)CCN1C(=O)c2cccc3cc(N)cc(c23)C1=O,i,i,8,16
COc1cc(/C=N\NC(=O)CNC(=O)C2COc3ccccc3O2)ccc1O (stereo not given),i,i,6,4
Cc1ccc(NCC(=O)c2ccc(C)cc2)cc1,i,i,3,56*
CCCCC(=O)NC(c1ccccc1Cl)c1c(O)ccc2ccccc12 (stereo not given),i,i,1,26
Cc1ccc2nc(/C(C#N)=C\c3ccc(N4CCCCC4)c([N+](=O)[O-])c3)[nH]c2c1,i,i,-8,72*
N=c1c(S(=O)(=O)c2ccc(Cl)cc2)cc2c(=O)n3ccccc3nc2n1C1CCCC1,i,i,1,55*
COCc1cc(CN2CCCC2)c(O)c2ncccc12,i,i,-8,64*
CCC(C)Sc1ccc(-c2nc3ccc(C)cn3c2NC2CCCCC2)cc1 (stereo not given),i,i,2,72*
CN1c2ccsc2/C(=N/Nc2ccc(F)cc2)CS1(=O)=O,i,i,nt,64*
CCCCCCCCCCC[N+](C)(C)CC/C=C1/c2ccccc2Sc2ccc(Cl)cc21,i,i,5,51
O=C(O)c1cccc(N/N=C(\N=Nc2ccccc2)c2ccccc2)c1,-6.4*,i,-9,8
SMILES,CHT inh,CHT allo act,PolyA inh,T cruzi inh
CC12CCC(=O)N1C(C(=O)Nc1cc(S(=O)(=O)N3CCCCCC3)ccc1OCC(F)(F)F)CS2 (stereo not given),i,i,-10,38
COc1c(Cl)cc(Cl)cc1C(=O)Nc1ccc(NC(=O)c2cccs2)cc1,i,i,-10,58*
Cc1ccc2c(c1)N(C(=O)CCC(=O)NCc1cccnc1)CC(C)O2 (stereo not given),i,i,-12,-4
N#Cc1c(N2CCN(C(=O)c3ccccc3Cl)CC2)nc(-c2ccccc2)c2c1CCCC2,i,i,7,57*
Cc1cc(NC(=O)c2ccc(Br)o2)ccc1NC(=O)c1ccco1,i,i,13,3
O=C(CCl)N(c1ccccc1)c1c[nH]c2ccccc12,i,i,5,14
COc1ccc(C(C)=O)cc1CSc1nc2ccccc2c(=O)n1-c1ccccc1,i,i,-17,7
COc1ccc(C(=O)NC(=S)Nc2ccc(CN3CCCCC3)cc2)cc1Cl,i,i,0,51
CCc1nc(N[C@H](C(=O)O)C(C)CC)c2oc3ccccc3c2n1 (stereo not given in full),i,i,6,1
O=c1c2c3c(sc2n(CCN2CCCC2)c(=O)n1Cc1ccco1)CCCCC3,i,i,-3,57*
O=C(CN1C(=O)COc2ccccc2C1=O)c1ccc2c(c1)OCCO2,i,i,-9,-17
C=CCNc1nnc(Cc2ccc(C(C)C)cc2)c(=O)[nH]1,i,i,17,-1
Cc1ccc(S(=O)(=O)Nc2cccc(C(=O)NC3CCN(Cc4ccccc4)CC3)c2)cc1F,i,i,17,56*
CN1CCN(CCCc2c3c(cc4c2CCC4)CCC3)CC1,i,i,12,62*
Cn1c(-c2ccccc2)c(C(=O)CCl)c2ccccc21,nt,nt,-37,71*
CCn1cc([N+](=O)[O-])c(C(=O)N2N=C(c3ccc4ccccc4c3)CC2c2cc(Br)ccc2O)n1 (stereo not given),i,i,6,56*
O=C(NCc1cccnc1)Nc1ccc(Cl)cc1,i,i,-1,-3
Clc1cccc(N/N=C/c2ccc(N3CCOCC3)cc2)c1,i,i,-15,60*
Fc1ccc(CNc2nc(-c3ccccc3)nc3ccccc23)cc1,nt,nt,-30,57*
COc1ccc(S(=O)(=O)N2CCCC2)cc1C(=O)N1CCCCC1,i,i,-9,13
Cc1ccccc1N=C1c2cc([N+](=O)[O-])ccc2-c2ncccc21,i,9.7*,-11,2
COc1cccc(CSc2nnc(CSc3nc4nc(C)cc(C)n4n3)s2)c1,i,i,-1,6
CCOc1ccc(CNCCCSc2ncccn2)cc1,i,i,-2,55*
CN(c1ccc(Cl)cc1)S(=O)(=O)c1nnc(NC(=O)C(C)(C)C)s1,i,i,-22,-1
CC1CCCN(C(=O)c2ccc(CNc3c(N4CCCCC4)c(=O)c3=O)cc2)C1 (stereo not given),i,i,4,-9

# Assay outcomes as filed in PubChem BioAssay.
